Measured values pooled from the literature.
Lines come from different studies, so protocols differ.
ABCG2: Broad substrate specificity ATP-binding cassette transporter ABCG2 (ABCG2, Homo sapiens, UniProt Q9UNQ0)

Compound | tested on | test | system | conditions | quantity | value
CO[C@H](C(=O)N1Cc2c(-c3ccc(C(=O)N4CCCc5ccccc54)cn3)cnn2C[C@H]1C(C)C)c1cnn(C)c1 (single isomer, unassigned) | ABCG2 | – | dog, MDCK-MDR1 | – | Papp B→A | 30.6 ×10⁻⁶ cm/s
O=C(O)c1cc(Br)c(O)c(Br)c1 | K562 | cell growth or viability | – | – | IC50 | > 432 µM
O=C(O)CSc1nnc(Br)n1-c1ccc(C2CC2)c2ccccc12 | ABCG2 | transporter uptake, inhibitor | Caco-2 | 30 µM, 2 h | inhibition | 27%
C[C@H](C(=O)N1Cc2c(-c3ccc(C(=O)N4CCCc5ccccc54)cc3)cnn2C[C@@H]1C)c1ccccc1 | ABCG2 | – | dog, MDCK-MDR1 | – | Papp B→A | 13.4 ×10⁻⁶ cm/s
O=C(N/N=C/c1ccc2ccccc2c1)c1ccc(O)c(O)c1 | K562 | cell growth or viability | – | – | IC50 | 28.9 µM
Cc1noc(C)c1Cn1cc(N2C(=O)CN(Cc3cccc(O)c3)C2=O)cn1 | – | – | male Sprague-Dawley rat, plasma | oral, 100 mg/kg, 12 h | concentration | 11.4 ng/mL
C/C(O)=C(\C#N)C(=O)Nc1ccc(C(F)(F)F)cc1 | ABCG2 | – | Caco-2 | 1 µM, 2 h, pH 7.4 | efflux ratio | 6.06
C[C@@H]1Cn2ncc(-c3ccc(C(=O)N4CCCc5ccccc54)cc3)c2CN1C(=O)Cc1ccccc1 | ABCG2 | – | dog, MDCK-MDR1 | – | Papp B→A | 16 ×10⁻⁶ cm/s
COc1ccc2c(c1)CCc1c(C(=O)NCCc3nc4cc(C)ccc4[nH]3)n[nH]c1-2 | K562 | cell growth or viability | – | – | IC50 | < 1.32 µM
COc1cccc(-c2n[nH]c(SCc3ccccn3)n2)c1OC | – | – | female Sprague-Dawley rat, plasma | intravenous, 1 mg/kg, 8 h, single dose | concentration | 24.7 ng/mL
CCc1cc(-c2noc(-c3cc(OC)nc(C4CCCC4)c3)n2)cc(C)c1OC[C@@H](O)CO | – | – | Wistar rat, plasma | oral, 1 mg/kg, 6 h, single dose | concentration | 41.1 ng/mL
CCOC(=O)[C@@]12C[C@@H]1[C@@H](n1ccc3c(NC)nc(C#Cc4ccc(Cl)s4)nc31)[C@H](O)[C@@H]2O | – | – | male Sprague-Dawley rat, plasma | oral, 3 mg/kg, 8 h | concentration | 3.68 ng/mL
COc1cc(/C=N\NC(=O)c2ccc(Br)cc2)ccc1OC(=O)c1cccs1 | K562 | cell growth or viability | – | – | IC50 | 32.4 µM
CC(C)[C@@H]1Cn2ncc(-c3ccc(C(=O)N4CCCc5ccccc54)cc3)c2CN1C(=O)Cc1ccccc1 | ABCG2 | – | dog, MDCK-MDR1 | – | Papp B→A | 5.2 ×10⁻⁶ cm/s
CCC1(C)CC(OC(=O)CSc2nnc(N)[nH]2)C2(C)C(C)CCC3(CCC(=O)C32)C(C)C1O (stereo not drawn) | K562 | cell growth or viability | – | – | IC50 | 21.3 µM
COc1ccc2c(=O)n(C)c(-c3ccccc3)nc2c1 | – | – | male Sprague-Dawley rat, lung | oral, 30 mg/kg, 15 min, single dose | concentration | 15.3 ng/g
Cc1cc2cc(O)cc(O)c2c(=O)o1 | K562 | cell growth or viability | – | – | IC50 | 19 µM
CO[C@H](C(=O)N1Cc2c(-c3ccc(C(=O)N4CCCc5ccccc54)cc3)cnn2C[C@H]1C(C)C)c1cnn(C)c1 (single isomer, unassigned) | ABCG2 | – | dog, MDCK-MDR1 | – | Papp B→A | 26.1 ×10⁻⁶ cm/s
